# Bioassay records deposited in PubChem by several laboratories.
# Rev-erbA mod: modulates human Rev-erb alpha binding to DNA | P20393 | Rev-erbα–FITC-DNA binding, fluorescence polarization, 90 min | activity, % at 10 µM | actives 0.79% (n = 370,000) | AID 1259318;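 active means activity above about 14%, limit read from the data; passing the limit was not always enough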
# NR2E3 ag-1: activates human photoreceptor nuclear receptor NR2E3 | Q9Y5X4 | inhibition of corepressor binding, % at 4.78 µM | actives 0.12% (n = 320,000) | GST-NR2E3/biotin-RetCOR TR-FRET, 1536-well;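 active means percent inhibition above the cutoff of mean plus 3 SD of all tested compounds, set per screening campaign, cut at about 20% in these data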
# Target sequence (Q9Y5X4 whole entry, looked up): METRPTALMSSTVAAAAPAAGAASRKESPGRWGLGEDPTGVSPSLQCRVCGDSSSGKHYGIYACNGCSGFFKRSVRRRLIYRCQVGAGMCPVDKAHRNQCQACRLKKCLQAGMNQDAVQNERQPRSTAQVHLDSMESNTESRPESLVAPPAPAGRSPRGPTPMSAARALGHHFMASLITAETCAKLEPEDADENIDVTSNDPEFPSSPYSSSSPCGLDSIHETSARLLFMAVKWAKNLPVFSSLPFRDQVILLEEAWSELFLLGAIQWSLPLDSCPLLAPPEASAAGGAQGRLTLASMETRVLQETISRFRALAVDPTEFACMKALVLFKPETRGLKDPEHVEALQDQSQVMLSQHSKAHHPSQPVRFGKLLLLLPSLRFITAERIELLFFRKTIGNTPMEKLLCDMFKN
#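 Format: 1536-well format; test system: GST-NR2E3 and biotin-RetCOR proteins; read-out basis: percent inhibition of TR-FRET ratio; timing: 5 h incubation at 4 °C; detection: time-resolved FRET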
# PG9 Ab binder: small molecules binding HIV-1 gp120 antibody PG9. TR-FRET gp120-PG9 antibody binding. inhibition, % at 6.7 µM. actives 0.43% (n = 360,000). AID 624416; in the data active means inhibition above about 8.5%
# NR2E3 ag-2: human photoreceptor-specific nuclear receptor agonism. inhibition of corepressor binding, % at 3.98 µM. AID 602229. actives 0.35% (n = 360,000). Q9Y5X4. CHO-S Gal4-NCOR/VP16-NR2E3 two-hybrid, luciferase;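 active means inhibition above the mean of all tested compounds plus 3 SD, cut at about 70% in these data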;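 further: higher means lower luciferase signal from less NR2E3 corepressor binding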
# Rev-erbA confirm: Rev-erb alpha (human) modulation, hit confirmation; shares compounds with Rev-erbA mod; Rev-erb alpha FITC-DNA binding, fluorescence polarization, 90 min; activation, % at 25 µM; actives 61% (n = 3,000); AID 1259319;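 active means activation at or above a set limit, or at least 3 SD above the negative control mean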
# RORg DNA counter: RORgamma DNA-binding activity, dose-response counter-screen. shares compounds with Rev-erbA mod. purified RORgamma protein-FITC-DNA binding, fluorescence polarization. IC50, µM. actives 8% (n = 910);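 active means Compounds whose fitted half-maximal concentration for disrupting protein-DNA binding is below 10 micromolar; the record names Rev-erb in its text, so the target is in doubt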
# Hits are given with their value; . = inactive; / = not tested or not shown. The list is not random: actives were taken first. Their share in the collection is about 1.4%.
SMILES,Rev-erbA mod,NR2E3 ag-1,PG9 Ab binder,NR2E3 ag-2,Rev-erbA confirm,others
Brc1ccc(-c2nn3c(-c4ccccc4)nnc3s2)cc1,34,/,/,/,71,RORg DNA counter=2.9
O=C(C1=C(O)C(=O)N(CCc2ccccc2)C1c1cccs1)c1ccco1 (stereo not drawn),.,.,.,.,/,
COC(=O)C1CN(CCc2ccccc2)CCS(=O)(=O)N1Cc1ccc(Cl)cc1 (stereo not drawn),.,/,/,/,/,
Cc1ccc2sc(N3CCN(C(=O)c4ccc([N+](=O)[O-])o4)CC3)nc2c1C,.,.,.,.,/,
CCN1C(=O)c2cccc3c(Cl)ccc(c23)C1=O,41.0,.,.,.,29.8,
O=[N+]([O-])c1ccc(Oc2ccc(N=C=S)cc2)cc1,.,/,/,/,/,
COc1ccccc1-c1csc2ncnc(Sc3nnnn3C)c12,.,.,.,.,/,
C[C@H](O)Cc1cn(-c2cc3cc(C#Cc4ccsc4)ccc3oc2=O)nn1,17.9,.,.,.,.,
COc1ccc2nc(-c3ccccc3)cc(C(=O)OCC(=O)NC3CC3)c2c1,18,/,.,.,.,
C[C@@H]1CC[C@H]2[C@@H](C)C(O)O[C@@H]3OC4(C)CC[C@@H]1[C@]32OO4 (stereo partly drawn),.,/,/,/,/,
COc1ccc(Cn2ccc3ccc(-c4ccc5ccn(C(=O)c6ccccc6)c5c4)cc32)cc1,.,/,/,/,/,
COc1ccc(-c2ccc(-c3noc(-c4ccccc4F)n3)c(OC)n2)cc1,38,/,.,.,39,RORg DNA counter=.
CCOC(=O)c1sc(NC(=O)CSc2nc(C)cc(C)c2C#N)c(C#N)c1C,24,.,.,.,.,
Cc1ccc(NC(=O)CSc2ncccn2)cc1F,.,.,.,.,/,
CCCOc1cccc(-c2nnc(NC(=O)c3ccco3)s2)c1,23.1,.,.,.,.,
O=C(NC1CCCCCCC1)c1cc(-c2ccccn2)nc2ccccc12,40.6,.,.,.,.,
COC(=O)c1ccc(Cn2ccc3ccc(-c4ccc5ccn(C(=O)C6CCCCC6)c5c4)cc32)cc1,25,/,/,/,34,RORg DNA counter=.
Nc1cc(=O)nc2cn[nH]n12,.,/,.,.,/,
COc1ccc(C)cc1NC(=O)c1sc2ncnc(N3CCN(c4ccccn4)CC3)c2c1C,37,.,.,.,.,
CCCCN1CC(N2CCN(C(=O)c3ccco3)CC2)CS1(=O)=O (stereo not drawn),.,/,.,.,/,
Cc1nonc1NC(=O)CSc1nc(C23CC4CC(CC(C4)C2)C3)nc2ccccc12,30,.,.,.,22,
O=C(NN1C(=O)/C(=C/c2ccc(O)c([N+](=O)[O-])c2)SC1=S)c1ccccc1Cl,17,.,.,.,28,
Clc1ccc(OCc2nn3c(-c4ccccc4)nnc3s2)c(Cl)c1,26,.,.,.,35,
CCOc1ccc(C(=O)/C=C/Nc2ccc(S(=O)(=O)Nc3cc(C)nc(C)n3)cc2)cc1,19.8,.,.,/,.,
O=C(N[C@@H]1CCCc2c1cnn2-c1ccc(F)cc1F)c1ccccn1,.,/,/,/,/,
SMILES,Rev-erbA mod,NR2E3 ag-1,PG9 Ab binder,NR2E3 ag-2,Rev-erbA confirm,others
COc1ccc(NC(=O)c2cc(-c3cc(F)ccc3OC)n[nH]2)c(OC)c1,.,/,.,.,/,
CCOC(=O)[C@]12CCCCC/C=C\1N(Cc1ccc(OC)cc1)C(=O)[C@H]2CC(=O)NCc1cccc2ccccc12,.,/,/,/,/,
CNCC[C@@H](Oc1ccccc1)c1ccccc1,.,/,/,/,/,
COC(=O)C[C@H]1CC[C@H]2[C@@H](COc3ccc(NC(=O)Nc4ccccc4)cc3C(=O)N2C)O1,.,/,/,/,/,
COC(=O)[C@@H](Cc1ccc(O)cc1)NC(=O)[C@H]1O[C@@H](n2cnc3c(=O)[nH]c(N)nc32)[C@H](O)[C@@H]1O,.,/,.,/,/,
Nc1ccc2cc3ccc(N)cc3nc2c1,28.1,/,/,/,27.1,RORg DNA counter=.
CCCCCCCCCC(=O)OCCN1CCN(CCCN2c3ccccc3Sc3ccc(C(F)(F)F)cc32)CC1,.,/,/,/,/,
Cn1c2ccccc2n2c(=O)c(Cl)c(-c3ccccc3)c(C#N)c12,41,.,.,.,33,RORg DNA counter=.
CCOC(=O)C(=CNc1nc2ccc(C(=O)OCC)cc2s1)C(=O)OCC,35,.,.,.,19,
Cc1cc(=O)n2[nH]c(C)c(-c3ccccc3)c2n1,.,.,.,.,/,
CCC(CC)COC(=O)C1=C(C)NC(=O)NC1c1ccccc1Br (stereo not drawn),16.5,.,.,.,.,
COc1ccccc1C1CC(=O)NC(C)=C1C(=O)OC(C)C (stereo not drawn),22,.,.,.,.,
C/C(=C/c1[nH]c(N)[n+](CC2CC2)c1Cc1ccccc1)Cn1[nH]c(=O)n(-c2ccccc2)c1=O,.,/,/,/,/,
CC(C)CC(=O)N[C@H](C(=O)NC(C(=O)NC(CC(C)C)[C@@H](O)CC(=O)N[C@@H](C)C(=O)N[C@@H](CC(C)C)[C@@H](O)CC(=O)O)C(C)C)C(C)C (stereo partly drawn),.,/,/,/,/,
O=C(O)C(=O)Nc1cccc(-c2nn[nH]n2)c1,.,/,/,/,/,
COc1ccccc1-c1n[nH]c(=S)n1N,.,.,.,.,/,
Cc1cc(N2CCN(C(=O)OC(C)(C)C)C[C@H]2C)ccc1Br,14.8,/,.,/,.,
COc1cc(OC)cc(-c2oc(=O)c3cc(OC)c(OC)cc3c2C#CCCCO)c1,31.7,.,.,.,.,
CN(C)C=Nc1ncc2c3ccccc3n(Cc3ccccc3)c2c1C#N,34,.,.,.,30,
COC(=O)c1sccc1NC(=O)C12CC3CC(CC(C3)C1)C2,25,.,.,.,22,
COc1ccc(C(=O)Nc2cccc(-c3cnc4ccccc4n3)c2)cc1,25.6,.,.,.,.,
O=C(Nc1ccccc1)c1cc2c(=O)c3ccccc3oc2nc1C(F)(F)F,46.3,.,.,.,34.0,RORg DNA counter=.
CC(C)CN1C(=O)[C@]2(CC(=O)N(C)C2c2ccccc2)c2cc(-n3cc(CCCC#N)nn3)ccc21 (stereo partly drawn),.,/,/,/,/,
CCCCc1ccc(NC(=O)COC(=O)c2ccc3ncsc3c2)cc1,17.1,/,.,.,.,
CCc1nnc2sc(-c3ccc(NC(=O)CSc4ccc(Cl)cc4)cc3)nn12,32.2,.,.,.,20.7,
Cc1cccc(NC(=O)Nc2nc3ncccn3c2-c2ccccc2)c1,.,/,/,/,/,
Cc1c(C#N)c(O)[nH]c(=O)c1N=Nc1ccc(S(N)(=O)=O)cc1,26.4,.,.,.,17.3,
CCN(CC)S(=O)(=O)c1ccc(N2CCOCC2)c(NC(=O)c2cccc3c(=O)c(C)c(-c4ccccc4)oc23)c1,.,.,.,.,/,
NC(=NC(=O)/C=C/c1ccccc1Br)N(CC#Cc1ccccc1)CC#Cc1ccccc1,.,/,/,/,/,
COc1ccc(C(=O)CSc2cc(C)nc(SCC(=O)c3ccc(C)cc3)n2)cc1,27,.,.,.,.,
